Values after ≈ are worked out from the molar mass of the structure shown.
How the values were obtained:
[1] = test system: Enterococcus faecalis; experiment: In vitro minimum inhibitory concentration (MIC) against Enterococcus faecalis A 9808 at 37 degrees C for 18 h.; format: functional
In short: (§1)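 Two-fold serial broth dilution in nutrient broth. Inoculum adjusted to 10^6 cfu/mL. Compounds tested from 0.0005 to 250 µg/mL.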

[2] = test system: Escherichia coli; experiment: In vitro minimum inhibitory concentration (MIC) against Escherichia coli A 15119 at 37 degrees C for 18 h.; format: functional; in short: as §1
[3] = test system: Enterococcus faecium; experiment: In vitro minimum inhibitory concentration (MIC) against Enterococcus faecium A 24885 at 37 degrees C for 18 h.; format: functional; in short: as §1
[4] = test system: Escherichia coli; experiment: Efficacy on systematic infections against Escherichia coli A 15119 after oral administration in mice; format: functional; details: read-out: PD50
In short: (§2)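 Mice given compound orally after lethal systemic infection. Read-out is the oral dose protecting 50% of mice from death (PD50), reported in mg/kg.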

[5] = test system: Klebsiella pneumoniae; experiment: Efficacy on systematic infections against Klebsiella pneumoniae A 9664 after oral administration in mice; format: functional; details: read-out: PD50; in short: as §2
[6] = test system: Klebsiella pneumoniae; experiment: In vitro minimum inhibitory concentration (MIC) against Klebsiella pneumoniae A 9664 at 37 degrees C for 18 h.; format: functional; in short: as §1
[7] = test system: Morganella morganii; experiment: In vitro minimum inhibitory concentration (MIC) against Morganella morganii A 15153 at 37 degrees C for 18 h.; format: functional; in short: as §1
[8] = test system: Pseudomonas aeruginosa; experiment: In vitro minimum inhibitory concentration (MIC) against Pseudomonas aeruginosa A 9843 at 37 degree C for 18 h; format: functional; in short: as §1
[9] = test system: Pseudomonas aeruginosa; experiment: Efficacy on systematic infections against Pseudomonas aeruginosa A 9843 after oral administration in mice; format: functional; details: read-out: PD50; in short: as §2
[10] = test system: Staphylococcus aureus; experiment: Efficacy on systematic infections against Staphylococcus aureus A 9537 after oral administration in mice; format: functional; details: read-out: PD50; in short: as §2
[11] = test system: Staphylococcus aureus; experiment: In vitro minimum inhibitory concentration (MIC) against Staphylococcus aureus Smith A 9537 at 37 degrees C for 18 hr; format: functional; in short: as §1
[12] = test system: Serratia marcescens; experiment: In vitro minimum inhibitory concentration (MIC) against Serratia marcescens A 20019 at 37 degrees C for 18 hr; format: functional; in short: as §1
[13] = test system: Enterobacter cloacae; experiment: In vitro minimum inhibitory concentration (MIC) against Enterobacter cloacae A 9656 at 37 degrees C for 18 h.; format: functional
[14] = test system: Pseudomonas aeruginosa; experiment: In vitro minimum inhibitory concentration (MIC) against Pseudomonas aeruginosa A 9843 at 37 degrees C for 18 h; format: functional; in short: as §1
[15] = Tested for aqueous solubility; details: aqueous medium

| MIC [14] [µg/mL] | Structure (SMILES) | MIC [1] [µg/mL] | MIC [2] [µg/mL] | MIC [3] [µg/mL] | ED50 [4] [mg/kg] | ED50 [5] [mg/kg] | MIC [6] [µg/mL] | MIC [7] [µg/mL] | MIC [8] [µg/mL] | ED50 [9] [mg/kg] | ED50 [10] [mg/kg] | MIC [11] [µg/mL] | MIC [12] [µg/mL] | MIC [13] [µg/mL] | solubility [15] [µg/mL] |
| --- | --- | --- | --- | --- | --- | --- | --- | --- | --- | --- | --- | --- | --- | --- | --- |
|  | CC(C)(C)n1cc(C(=O)O)c(=O)c2cc(F)c(N3CCC(N)C3)nc21.CS(=O)(=O)O (stereo not drawn) | 0.25 | 0.13 | 1 | 1.4 | 2.1 | 0.25 | 1 | 2 | 3.5 | 1.4 | 0.015 | 0.25 | 0.13 |  |
|  | CC1CN(c2nc3c(cc2F)c(=O)c(C(=O)O)cn3C(C)(C)C)CCN1C (stereo not drawn) | 1 (≈ 2.66 µM) | 0.03 (≈ 0.0797 µM) | 4 (≈ 10.6 µM) |  |  | 0.13 (≈ 0.345 µM) | 1 (≈ 2.66 µM) | 4 (≈ 10.6 µM) |  |  | 0.13 (≈ 0.345 µM) | 1 (≈ 2.66 µM) | 0.06 (≈ 0.159 µM) |  |
|  | CS(=O)(=O)O.C[C@H]1CN(c2nc3c(cc2F)c(=O)c(C(=O)O)cn3C(C)(C)C)C[C@H]1N | 0.13 | 0.25 | 1 | 2.4 | 4.1 | 0.03 | 0.5 | 0.5 | 9 | 1.6 | 0.015 | 0.25 | 0.13 |  |
|  | CN(C)C1CCN(c2nc3c(cc2F)c(=O)c(C(=O)O)cn3C(C)(C)C)C1 (stereo not drawn) | 0.5 (≈ 1.33 µM) | 0.25 (≈ 0.664 µM) | 8 (≈ 21.3 µM) |  |  | 0.13 (≈ 0.345 µM) | 0.5 (≈ 1.33 µM) | 1 (≈ 2.66 µM) |  |  | 0.03 (≈ 0.0797 µM) | 1 (≈ 2.66 µM) | 1 (≈ 2.66 µM) |  |
|  | CC[C@H]1CN(c2nc3c(cc2F)c(=O)c(C(=O)O)cn3C(C)(C)C)C[C@@H]1N.CS(=O)(=O)O | 0.13 | 0.03 | 2 |  |  | 0.06 | 0.25 | 1 |  |  | 0.015 | 0.25 | 0.03 |  |
|  | CC(C)(C)n1cc(C(=O)O)c(=O)c2cc(F)c(N3CCC(CN)C3)cc21 (stereo not drawn) | 0.25 (≈ 0.692 µM) | 0.25 (≈ 0.692 µM) | 0.5 (≈ 1.38 µM) |  |  | 0.25 (≈ 0.692 µM) | 2 (≈ 5.53 µM) | 0.5 (≈ 1.38 µM) |  |  | 0.03 (≈ 0.083 µM) | 2 (≈ 5.53 µM) | 0.25 (≈ 0.692 µM) |  |
|  | CC(C)(C)n1cc(C(=O)O)c(=O)c2cc(F)c(N3CCC(CN)C3)nc21 (stereo not drawn) | 0.25 (≈ 0.69 µM) | 0.5 (≈ 1.38 µM) | 2 (≈ 5.52 µM) |  |  | 0.25 (≈ 0.69 µM) | 1 (≈ 2.76 µM) | 1 (≈ 2.76 µM) |  |  | 0.03 (≈ 0.0828 µM) | 2 (≈ 5.52 µM) | 0.5 (≈ 1.38 µM) |  |
|  | CCNCC1CCN(c2cc3c(cc2F)c(=O)c(C(=O)O)cn3C(C)(C)C)C1 (stereo not drawn) | 0.5 (≈ 1.28 µM) | 0.25 (≈ 0.642 µM) | 4 (≈ 10.3 µM) |  |  | 1 (≈ 2.57 µM) | 2 (≈ 5.14 µM) | 8 (≈ 20.5 µM) |  |  | 0.06 (≈ 0.154 µM) | 8 (≈ 20.5 µM) | 0.5 (≈ 1.28 µM) |  |
|  | CC(C)(C)n1cc(C(=O)O)c(=O)c2cc(F)c(N3C[C@@H](CN)[C@@H](F)C3)nc21 | 0.13 (≈ 0.342 µM) | 0.06 (≈ 0.158 µM) | 1 (≈ 2.63 µM) | 18 | 18 | 0.25 (≈ 0.657 µM) | 0.5 (≈ 1.31 µM) | 0.5 (≈ 1.31 µM) | 18 | 4.5 | 0.015 (≈ 0.0394 µM) | 0.5 (≈ 1.31 µM) | 0.25 (≈ 0.657 µM) |  |
|  | CC(C)(C)n1cc(C(=O)O)c(=O)c2cc(F)c(N3CCNC(c4ccccc4)C3)nc21.CS(=O)(=O)O (stereo not drawn) | 1 | 0.06 | 8 |  |  | 0.06 | 1 | 4 |  |  | 0.03 | 2 | 0.06 |  |
|  | CC(C)(C)n1cc(C(=O)O)c(=O)c2cc(F)c(N3CCNC(c4ccccc4)C3)cc21.CS(=O)(=O)O (stereo not drawn) | 0.5 | 0.06 | 4 |  |  | 0.25 | 0.5 | 1 |  |  | 0.06 | 2 | 0.13 |  |
| 0.5 | CN1CCN(c2cc3c(cc2F)c(=O)c(C(=O)O)cn3C(C)(C)C)CC1.Cl | 4 | 0.03 | 16 |  |  | 0.25 | 0.25 |  |  |  | 0.03 | 1 | 0.25 |  |
|  | CC[C@H]1CN(c2nc3c(cc2F)c(=O)c(C(=O)O)cn3C(C)(C)C)C[C@H]1N.Cl | 0.25 | 0.13 | 2 |  |  | 0.13 | 0.5 | 1 |  |  | 0.015 | 0.5 | 0.06 |  |
|  | CC(C)(C)n1cc(C(=O)O)c(=O)c2cc(F)c(N3CCC(N)C3)cc21.Cl (stereo not drawn) | 0.25 | 0.06 | 2 | 5.4 | 23 | 0.25 | 0.5 | 1 | 19.9 | 8.2 | 0.03 | 1 | 0.13 | 70 |

From ChEMBL document CHEMBL1124759, “Fluoronaphthyridines and quinolones as antibacterial agents. 2. Synthesis and structure-activity relationships of new 1-tert-butyl 7-substituted derivatives” (J Med Chem, 1990)
